Assay results from paper PMC7770080 (Biochemical pharmacology, 2020).
Read-outs that look alike come from different tables or passages of the source.

Assays:
[1] = tested on: C. difficile strain 630 spores; assay: Prevention of murine CDI after C. difficile spore challenge; assay type: in vivo, mice; settings: 50 mg/kg oral gavage, three doses; for Time to clinical endpoint: clinical endpoint > 6 on CDI severity scale; for CDI signs in spore-challenged mice: 10^8 CFU spores
[2] = CamSA and mSA in liver, blood, kidney and chyme after oral CamSA; assay type: in vivo, mice; settings: for Highest concentration found in the liver: 50 mg/kg oral CamSA, calculated; for Amount recovered from chyme as fraction of total dosed CamSA: all five time points together; for Total administered CamSA recovered from feces, organs and chyme: semi-quantitative
CYP3A4 = CYP3A4 (Homo sapiens, UniProt P08684); assay: Vivid CYP3A4 Green screening assay with P450 BACULOSOMES
C. difficile spores [3] = assay: In vitro C. difficile spore germination assay; assay type: cell-based, Clostridioides difficile
[4] = Fecal excretion of CamSA and mSA after oral CamSA in cpx and non-cpx mice; assay type: in vivo
[5] = Interaction with cholestyramine resin in vitro and recovery from the resin; assay type: physicochemical; settings: for Binding to cholestyramine resin in vitro: 20 mg/ml cholestyramine, overnight, 37°C
C. difficile [6] = settings: cited from earlier work
[7] = 24 hours, both conditions; cited from earlier work
Caco-2 monolayers = settings: cited from earlier work
Bifidobacterium longum = settings: 24 hours, pure culture; cited from earlier work
[8] = Effect of cholestyramine feed on CamSA in liver of cpx mice; assay type: in vivo; settings: 22 hours post-CamSA
Method in brief: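 Cefoperazone-treated mice, individually housed, were fed chow with 4% w/w (n=3) or 0% w/w (n=4) cholestyramine from 24 h before test compound dosing until the end. At 22 h post-dose, livers with attached gallbladders were harvested, stored at −20 °C, then homogenised. Acetonitrile was added to precipitate protein, and samples were centrifuged and filtered (0.2 μm). Analysis was by RP-HPLC-MS on a PSDVB column with isocratic 40% ACN, 5 mM ammonium acetate, 0.1% formic acid.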

C. difficile spores [9] = settings: in vitro and in vivo; cited from earlier work
[10] = tested on: murine GI microbiota (feces); assay: Metabolism of CamSA by fecal microbiota; assay type: in vitro ADME, mice
Lactobacillus gasseri = settings: 24 hours, pure culture; cited from earlier work
C. difficile [11] = settings: cited from earlier work; remark: listed apart in the source

CYP3A4, sequence (P08684 whole entry): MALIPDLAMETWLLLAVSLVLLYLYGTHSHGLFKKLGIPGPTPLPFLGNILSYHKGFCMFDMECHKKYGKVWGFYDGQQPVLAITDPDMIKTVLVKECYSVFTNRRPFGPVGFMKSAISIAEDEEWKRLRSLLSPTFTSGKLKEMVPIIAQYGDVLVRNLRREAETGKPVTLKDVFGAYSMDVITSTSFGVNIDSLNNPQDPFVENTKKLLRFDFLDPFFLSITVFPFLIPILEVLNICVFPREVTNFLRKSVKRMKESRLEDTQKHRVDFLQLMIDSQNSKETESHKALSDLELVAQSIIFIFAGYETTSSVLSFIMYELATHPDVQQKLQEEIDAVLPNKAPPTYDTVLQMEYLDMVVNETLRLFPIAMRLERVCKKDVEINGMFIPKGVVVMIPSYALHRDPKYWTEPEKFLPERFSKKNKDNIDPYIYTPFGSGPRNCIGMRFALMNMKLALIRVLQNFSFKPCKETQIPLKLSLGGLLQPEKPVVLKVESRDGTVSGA

SMILES: C[C@H](CCC(=O)Nc1cccc(S(=O)(=O)O)c1)[C@H]1CC[C@H]2[C@@H]3[C@H](O)C[C@@H]4C[C@H](O)CC[C@]4(C)[C@H]3CC[C@]12C [12-deoxy-CamSA]
- CDI severity score [1]: > 6
- Time to clinical endpoint [1]: 48 hours post-challenge

SMILES: Nc1cccc(S(=O)(=O)O)c1 [mSA, metanilic acid]
- Highest concentration found in the liver [2]: approximately 20 μM
- Detection in kidney ([2]; cpx mice): detected
- Detection in blood ([2]; cpx mice, any time point): unable to detect
- Amount recovered from chyme relative to amount recovered from feces ([2]; non-cpx mice): about 85%
- Detection in blood ([2]; non-cpx mice): only detected in blood at the 22-hour time point
- Detection in kidney ([2]; non-cpx mice): only detected in kidney at the 12-hour time point
- Amount recovered from chyme as fraction of total dosed CamSA ([2]; non-cpx mice, detected as mSA): 13%
- Time to clinical endpoint [1]: ≤ 48 hours post-challenge
- IC50 (CYP3A4): 17.5 ± 1.1 mM
- Effect on C. difficile spore germination in vitro (C. difficile spores [3]): neither induced nor inhibited
- Detection in feces ([4]; cpx mice, any time point): not observed
- Amount recovered from feces relative to CamSA from the same animals (higher) ([4]; non-cpx mice): approximately 40 fold
- Time of first large peak in feces ([4]; non-cpx mice, after CamSA administration): ≤ 12 h
- Binding to cholestyramine resin in vitro [5]: bound completely
- Reversibility of binding to cholestyramine ([5]; stripping under strong acidic conditions): irreversible

SMILES: C[C@H](CCC(=O)Nc1cccc(S(=O)(=O)O)c1)[C@H]1CC[C@H]2[C@@H]3CC[C@@H]4C[C@H](O)CC[C@]4(C)[C@H]3C[C@H](O)[C@]12C [7-deoxy-CamSA]
- CDI signs in spore-challenged mice [1]: only moderate CDI signs

SMILES: C[C@H](CCC(=O)[O-])[C@H]1CC[C@H]2[C@@H]3[C@H](O)C[C@@H]4C[C@H](O)CC[C@]4(C)[C@H]3C[C@H](O)[C@]12C.[Na+] [cholate, Sodium cholate, reference compound]
- Time to clinical endpoint [1]: ≤ 48 hours post-challenge
- Effect on C. difficile spore germination in vitro (C. difficile spores [3]): could stimulate spore germination

SMILES: C[C@H](CCC(=O)Nc1cccc(S(=O)(=O)O)c1)[C@H]1CC[C@H]2[C@@H]3[C@H](O)C[C@@H]4C[C@H](O)CC[C@]4(C)[C@H]3C[C@H](O)[C@]12C [CamSA]
- Effect on mean time of death of infected animals (C. difficile [6]; CamSA alone): double the mean time of death
- Prevention of CDI onset (C. difficile [6]; CamSA alone): unable to prevent the onset of CDI
- Hamsters protected, no CDI symptoms a month post-challenge (C. difficile [6]; CamSA with sub-clinical doses of vancomycin): 70%
- Highest concentration found in the liver [2]: approximately 140 μM
- Total administered CamSA recovered from feces, organs and chyme ([2]; cpx animals): approximately 40%
- Detection in kidney ([2]; cpx mice): negligible amounts
- Total amount recovered from liver relative to feces (less) ([2]; cpx mice): approximately 10 fold
- Amount recovered from chyme as fraction of total dosed CamSA ([2]; cpx mice): 10%
- Detection in blood ([2]; cpx mice, any time point): unable to detect
- Time of peak hepatic concentration ([2]; cpx mice, one animal per time point): 22 h
- CamSA and mSA recovered from chyme relative to blood (higher) ([2]; mouse, in vivo): 300 fold
- CamSA and mSA recovered from chyme relative to other organs (higher) ([2]; mouse, in vivo): at least 10 fold
- Total administered CamSA recovered from feces, organs and chyme ([2]; non-cpx animals): ~25%
- Detection in blood ([2]; non-cpx mice): not detected
- Total combined CamSA and mSA recovered from liver relative to feces (less) ([2]; non-cpx mice): approximately 10 fold
- Degradation in artificial gastric or intestinal juices [7]: no CamSA degradation was observed
- Intestinal permeability (Caco-2 monolayers): limited intestinal permeability
- CDI signs in spore-challenged mice [1]: little to no signs of CDI
- IC50 (CYP3A4; read-out: IC50 on CYP3A4 activity, assuming inhibition of CYP3A4, triplicate): 0.62 ± 0.11 mM
- CamSA hydrolyzed (Bifidobacterium longum): approximately 80%
- Retention of intact compound in the animal ([4]; antibiotic-treated mouse): 7 days post-administration
- Start of CamSA excretion in feces ([4]; cpx mice): around 6 hours post-administration
- Time of second fecal excretion maximum ([4]; cpx mice): 32 hours post-administration
- Fraction of total dosed CamSA recovered from feces ([4]; cpx mice, 50 mg/kg oral, over a week): approximately 30%
- Detection in feces ([4]; non-cpx mice): low levels of intact CamSA
- Maximum amount recovered from feces at a single time point relative to cpx mice ([4]; non-cpx mice): four-fold lower
- Fraction of total dosed drug recovered from feces, mSA plus CamSA ([4]; non-cpx mice, 50 mg/kg oral, over a week): approximately 15%
- Detection in liver ([8]; 0% cholestyramine feed): detected CamSA from liver samples from three of the four mice
- Detection in liver ([8]; 4% cholestyramine feed): unable to detect
- Effect on taurocholate-mediated C. difficile spore germination (C. difficile spores [9]): potent inhibitor
- Hydrolysis of CamSA to cholate and mSA ([10]; GI microbiota of mice not treated with antibiotics): slowly hydrolyzed
- Degradation of CamSA by recovered microbiota ([10]; feces collected one week after last antibiotic dose, data not shown): degraded CamSA at a similar rate as feces from animals that had never received antibiotics
- Binding to cholestyramine resin in vitro [5]: nearly complete sequestration
- Recovery from cholestyramine resin ([5]; 0.5 N aqueous HCl, absence of feces): less than 1%
- Recovery from cholestyramine resin ([5]; 0.5 N ethanolic HCl, absence of feces): up to 75%
- Recovery from cholestyramine resin ([5]; 0.5 N ethanolic HCl, presence of fecal matter): less than 10%
- CamSA hydrolyzed (Lactobacillus gasseri): approximately 80%
- Acute toxicity (C. difficile [11]; CamSA-treated mice): did not indicate any signs of acute toxicity or damage to GI tissue
- Prevention of CDI symptoms (C. difficile [11]; single 50 mg/kg dose): completely prevent CDI symptoms
